Data reported in ChEMBL document CHEMBL4229344 (Eur J Med Chem, 2018).

What was measured:
[1] = molecular target: Epithelial discoidin domain-containing receptor 1 (Homo sapiens, UniProt Q08345); experiment: Inhibition of DDR1 (unknown origin) using poly(4:1 Glu,Tyr) peptide as substrate preincubated for 1 hr followed by addition of ATP and measured after 30 mins by ADP-Glo bioluminescence assay
[2] = molecular target: Mitogen-activated protein kinase kinase kinase 2 (Homo sapiens) (UniProt Q9Y2U5); experiment: Binding affinity to wild-type human partial length MAP3K2 (S315 to H619 residues) expressed in mammalian expression system assessed as residual binding level at 1 uM by Kinomescan method relative to control
[3] = molecular target: Serine/threonine-protein kinase DCLK1 (Homo sapiens) (UniProt O15075); experiment: Binding affinity to wild-type human partial length DCAMKL1 (L270 to A662 residues) expressed in mammalian expression system assessed as residual binding level at 1 uM by Kinomescan method relative to control
Procedure, shortened: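 Kinome-wide competition binding screen against a panel of 468 purified kinases/mutants, with the test compound at a single concentration of 1 μM. Read-out is the relative binding activity of each kinase in the presence of compound.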

[4] = molecular target: Tyrosine-protein kinase ABL1 (Homo sapiens, UniProt P00519); experiment: Binding affinity to wild-type human non-phosphorylated ABL1 (S229 to K512 residues) expressed in mammalian expression system assessed as residual binding level at 1 uM by Kinomescan method relative to control
Procedure, shortened: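 Single-concentration KINOMEscan (DiscoverX) binding screen at 1 μM against a panel of 468 purified kinases and mutants. The read-out is binding relative to control.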

[5] = molecular target: Phosphatidylinositol 3-kinase catalytic subunit type 3 (Homo sapiens) (UniProt Q8NEB9); experiment: Binding affinity to wild-type human partial length VPS34 (S282 to H879 residues) expressed in mammalian expression system assessed as residual binding level at 1 uM by Kinomescan method relative to control
[6] = molecular target: Platelet-derived growth factor receptor beta (Homo sapiens, UniProt P09619); experiment: Inhibition of TEL-fused PDGFRbeta (unknown origin) expressed in mouse BA/F3 cells assessed as growth inhibition after 72 hrs by CellTiter-Glo or CCK-8 assay; type: cell-based
Procedure, shortened: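 Parental BaF3 or IL-3-independent TEL-kinase BaF3 lines, made by retroviral infection and puromycin selection, grown in RPMI 1640 with 10% FBS. Cells seeded at 1–3 × 10^4 cells/mL with serial compound concentrations for 72 h. Viability read by CellTiter-Glo luminescence or CCK-8 absorbance at 450/655 nm and normalised to DMSO. GI50 obtained by triplicate testing with linear regression. Selectivity is the ratio of the two GI50 values.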

[7] = tested on: Proto-oncogene tyrosine-protein kinase receptor Ret (Homo sapiens), P07949 [M918T]; experiment: Binding affinity to human partial length RET M918T mutant (E713 to D1014 residues) expressed in bacterial expression system assessed as residual binding level at 1 uM by Kinomescan method relative to control
Procedure, shortened: (§1)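 Kinome-wide single-concentration binding screen (KINOMEscan) at 1 μM against a panel of 468 purified kinases and mutants. Read-out is relative binding of each kinase compared with control. Selectivity across the panel was summarised as an S(10) score.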

[8] = molecular target: Serine/threonine-protein kinase ULK3 (Homo sapiens) (UniProt Q6PHR2); experiment: Binding affinity to wild-type human partial length ULK3 (M1 to Q290 residues) expressed in mammalian expression system assessed as residual binding level at 1 uM by Kinomescan method relative to control
[9] = tested on: Receptor-type tyrosine-protein kinase FLT3 (Homo sapiens), P36888 [D835V]; experiment: Binding affinity to human partial length FLT3 D835V mutant (V592 to Y969 residues) expressed in bacterial expression system assessed as residual binding level at 1 uM by Kinomescan method relative to control; procedure, shortened: as §1
[10] = molecular target: Calcium/calmodulin-dependent protein kinase type II subunit delta (Homo sapiens) (UniProt Q13557); experiment: Binding affinity to wild-type human partial length CAMK2D (M1 to E329 residues) expressed in bacterial expression system assessed as residual binding level at 1 uM by Kinomescan method relative to control
[11] = Apparent volume of distribution in Sprague-Dawley rat at 1 mg/kg, iv; type: ADME, organism-based; settings: in vivo, read-out: Vz
[12] = molecular target: Platelet-derived growth factor receptor alpha (Homo sapiens, UniProt P16234); experiment: Inhibition of PDGF-induced PDGFRalpha autophosphorylation at Y849 residue in human NCI-H1703 cells after 2 hrs in presence of PDGF-AA by Western blot analysis; type: cell-based
[13] = molecular target: Activin receptor type-1-like (Homo sapiens) (UniProt P37023); experiment: Binding affinity to wild-type human ACVRL1 (L164 to Q503 residues) expressed in bacterial expression system assessed as residual binding level at 1 uM by Kinomescan method relative to control
Procedure, shortened: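 Single-concentration (1 μM) competition-binding screen run by KINOMEscan against a panel of 468 purified kinases and mutants. The read-out is the relative binding activity of the test compound to each kinase.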

[14] = molecular target: Transient receptor potential cation channel subfamily M member 6 (Homo sapiens) (UniProt Q9BX84); experiment: Binding affinity to wild-type human partial length TRPM6 (Q1723 to I1998 residues) expressed in mammalian expression system assessed as residual binding level at 1 uM by Kinomescan method relative to control
[15] = molecular target: Serine/threonine-protein kinase mTOR (Homo sapiens) (UniProt P42345); experiment: Binding affinity to wild-type human partial length MTOR (L1382 to W2549 residues) expressed in mammalian expression system assessed as residual binding level at 1 uM by Kinomescan method relative to control
[16] = molecular target: Serine/threonine-protein kinase 16 (Homo sapiens) (UniProt O75716); experiment: Binding affinity to wild-type human partial length STK16 (G11 to I305 residues) expressed in bacterial expression system assessed as residual binding level at 1 uM by Kinomescan method relative to control
[17] = molecular target: Wee1-like protein kinase 2 (Homo sapiens) (UniProt P0C1S8); experiment: Binding affinity to wild-type human partial length WEE2 (M204 to K492 residues) expressed in bacterial expression system assessed as residual binding level at 1 uM by Kinomescan method relative to control
[18] = molecular target: BDNF/NT-3 growth factors receptor (Homo sapiens) (UniProt Q16620); experiment: Binding affinity to wild-type human partial length TRKB (Q547 to G838 residues) expressed in mammalian expression system assessed as residual binding level at 1 uM by Kinomescan method relative to control
[19] = molecular target: Cyclin-dependent kinase-like 5 (Homo sapiens) (UniProt O76039); experiment: Binding affinity to wild-type human partial length CDKL5 (M1 to S337 residues) expressed in mammalian expression system assessed as residual binding level at 1 uM by Kinomescan method relative to control
[20] = molecular target: Dual specificity protein kinase CLK1 (Homo sapiens) (UniProt P49759); experiment: Binding affinity to wild-type human full length CLK1 (M1 to I484 residues) expressed in bacterial expression system assessed as residual binding level at 1 uM by Kinomescan method relative to control
Procedure, shortened: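 KINOMEscan competition binding against 468 purified kinases/mutants, test compound at 1 µM; residual binding relative to control.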

Sequence of Cyclin-dependent kinase-like 5 (Homo sapiens) (O76039 whole entry, the tested form may be a part): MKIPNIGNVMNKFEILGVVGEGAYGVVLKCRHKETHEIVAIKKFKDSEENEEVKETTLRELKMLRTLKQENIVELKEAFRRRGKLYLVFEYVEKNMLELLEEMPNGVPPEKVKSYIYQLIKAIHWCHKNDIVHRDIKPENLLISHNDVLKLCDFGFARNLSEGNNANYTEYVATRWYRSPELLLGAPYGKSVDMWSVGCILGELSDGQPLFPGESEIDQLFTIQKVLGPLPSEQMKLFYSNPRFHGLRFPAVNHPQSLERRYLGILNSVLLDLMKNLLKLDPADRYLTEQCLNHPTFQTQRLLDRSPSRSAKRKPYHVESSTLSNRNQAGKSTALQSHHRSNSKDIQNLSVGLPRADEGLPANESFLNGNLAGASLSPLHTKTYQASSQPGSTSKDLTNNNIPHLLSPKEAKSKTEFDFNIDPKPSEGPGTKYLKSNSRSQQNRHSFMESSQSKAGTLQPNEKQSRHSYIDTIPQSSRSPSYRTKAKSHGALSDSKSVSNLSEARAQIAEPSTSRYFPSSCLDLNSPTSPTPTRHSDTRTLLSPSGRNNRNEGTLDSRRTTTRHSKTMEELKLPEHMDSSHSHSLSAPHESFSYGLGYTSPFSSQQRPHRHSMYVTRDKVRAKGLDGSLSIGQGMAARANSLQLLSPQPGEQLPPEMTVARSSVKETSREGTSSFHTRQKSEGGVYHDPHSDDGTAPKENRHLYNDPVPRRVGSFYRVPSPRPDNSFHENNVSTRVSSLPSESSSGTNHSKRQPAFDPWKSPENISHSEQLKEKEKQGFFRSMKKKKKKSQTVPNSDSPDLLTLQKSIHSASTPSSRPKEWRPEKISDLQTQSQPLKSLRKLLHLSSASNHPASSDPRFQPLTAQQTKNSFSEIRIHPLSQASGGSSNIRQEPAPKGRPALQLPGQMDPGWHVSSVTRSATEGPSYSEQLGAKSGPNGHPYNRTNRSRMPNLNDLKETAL
Sequence of Calcium/calmodulin-dependent protein kinase type II subunit delta (Homo sapiens) (Q13557 whole entry, the tested form may be a part): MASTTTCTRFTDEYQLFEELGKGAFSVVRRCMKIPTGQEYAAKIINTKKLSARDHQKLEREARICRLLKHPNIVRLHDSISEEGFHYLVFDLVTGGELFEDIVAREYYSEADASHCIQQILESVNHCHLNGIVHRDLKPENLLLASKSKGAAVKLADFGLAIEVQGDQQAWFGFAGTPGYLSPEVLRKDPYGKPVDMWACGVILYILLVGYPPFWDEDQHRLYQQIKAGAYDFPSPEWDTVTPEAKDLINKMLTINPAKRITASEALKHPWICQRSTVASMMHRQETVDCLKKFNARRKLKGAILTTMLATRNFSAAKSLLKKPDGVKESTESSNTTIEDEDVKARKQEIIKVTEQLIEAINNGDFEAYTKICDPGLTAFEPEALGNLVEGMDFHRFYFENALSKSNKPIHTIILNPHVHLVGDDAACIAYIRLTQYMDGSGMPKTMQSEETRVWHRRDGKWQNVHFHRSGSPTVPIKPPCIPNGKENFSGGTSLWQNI
Sequence of Wee1-like protein kinase 2 (Homo sapiens) (P0C1S8 whole entry, looked up, the tested form may be a part): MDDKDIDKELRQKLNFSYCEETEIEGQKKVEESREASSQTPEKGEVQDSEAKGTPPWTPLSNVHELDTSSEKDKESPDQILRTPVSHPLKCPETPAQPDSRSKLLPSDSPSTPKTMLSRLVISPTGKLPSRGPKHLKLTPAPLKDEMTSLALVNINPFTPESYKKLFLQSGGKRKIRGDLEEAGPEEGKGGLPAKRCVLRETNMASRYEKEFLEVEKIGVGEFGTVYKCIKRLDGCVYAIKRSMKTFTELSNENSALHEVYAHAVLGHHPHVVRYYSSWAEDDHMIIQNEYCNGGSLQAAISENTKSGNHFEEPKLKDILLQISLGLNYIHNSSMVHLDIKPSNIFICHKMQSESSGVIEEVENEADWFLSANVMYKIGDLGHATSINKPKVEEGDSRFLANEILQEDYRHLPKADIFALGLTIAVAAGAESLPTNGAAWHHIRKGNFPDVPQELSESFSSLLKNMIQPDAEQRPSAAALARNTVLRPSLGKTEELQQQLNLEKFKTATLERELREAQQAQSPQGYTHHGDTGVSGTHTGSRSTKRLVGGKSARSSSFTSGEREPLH
Sequence of Platelet-derived growth factor receptor alpha (P16234 whole entry, the tested form may be a part): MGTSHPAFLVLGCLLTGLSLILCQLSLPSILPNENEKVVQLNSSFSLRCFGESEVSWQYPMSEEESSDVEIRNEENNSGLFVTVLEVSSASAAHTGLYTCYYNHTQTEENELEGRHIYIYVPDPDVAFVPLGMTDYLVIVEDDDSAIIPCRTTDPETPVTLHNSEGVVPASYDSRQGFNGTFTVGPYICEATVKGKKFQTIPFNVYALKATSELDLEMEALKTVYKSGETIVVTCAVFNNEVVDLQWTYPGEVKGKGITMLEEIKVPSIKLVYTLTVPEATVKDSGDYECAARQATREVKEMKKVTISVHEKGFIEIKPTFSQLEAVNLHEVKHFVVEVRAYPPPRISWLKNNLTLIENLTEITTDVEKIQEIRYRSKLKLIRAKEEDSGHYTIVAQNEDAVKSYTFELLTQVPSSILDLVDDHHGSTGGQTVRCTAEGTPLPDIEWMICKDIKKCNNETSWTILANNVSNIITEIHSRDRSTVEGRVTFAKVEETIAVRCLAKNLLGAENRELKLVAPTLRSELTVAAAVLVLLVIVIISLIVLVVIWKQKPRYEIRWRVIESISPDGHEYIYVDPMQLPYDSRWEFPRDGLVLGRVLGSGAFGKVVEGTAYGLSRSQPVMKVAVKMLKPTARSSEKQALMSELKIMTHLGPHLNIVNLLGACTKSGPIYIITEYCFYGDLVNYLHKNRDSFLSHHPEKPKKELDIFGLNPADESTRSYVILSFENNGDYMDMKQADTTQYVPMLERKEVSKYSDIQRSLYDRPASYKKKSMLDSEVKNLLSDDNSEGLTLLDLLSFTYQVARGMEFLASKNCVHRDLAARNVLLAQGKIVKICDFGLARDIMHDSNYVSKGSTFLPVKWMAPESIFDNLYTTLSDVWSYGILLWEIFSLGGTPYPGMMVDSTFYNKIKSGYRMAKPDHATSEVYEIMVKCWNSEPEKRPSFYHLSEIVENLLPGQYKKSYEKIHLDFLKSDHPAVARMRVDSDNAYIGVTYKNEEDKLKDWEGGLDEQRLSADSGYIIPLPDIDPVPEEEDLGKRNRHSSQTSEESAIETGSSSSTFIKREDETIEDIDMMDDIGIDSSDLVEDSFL
Sequence of Dual specificity protein kinase CLK1 (Homo sapiens) (P49759 whole entry, looked up, the tested form may be a part): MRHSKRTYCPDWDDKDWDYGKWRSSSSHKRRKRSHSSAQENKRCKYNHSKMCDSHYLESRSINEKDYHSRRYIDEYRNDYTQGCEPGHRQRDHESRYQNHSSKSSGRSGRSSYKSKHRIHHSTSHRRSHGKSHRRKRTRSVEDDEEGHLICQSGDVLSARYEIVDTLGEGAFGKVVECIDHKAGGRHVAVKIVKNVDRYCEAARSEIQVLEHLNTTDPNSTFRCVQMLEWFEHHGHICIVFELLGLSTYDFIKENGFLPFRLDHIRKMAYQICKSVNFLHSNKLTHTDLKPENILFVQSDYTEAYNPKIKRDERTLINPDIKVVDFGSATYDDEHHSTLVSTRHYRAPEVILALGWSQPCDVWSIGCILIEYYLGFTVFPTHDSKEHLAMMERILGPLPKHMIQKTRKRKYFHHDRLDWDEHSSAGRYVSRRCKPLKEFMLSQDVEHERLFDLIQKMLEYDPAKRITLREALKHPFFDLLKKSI
Sequence of Serine/threonine-protein kinase DCLK1 (Homo sapiens) (O15075 whole entry, the tested form may be a part): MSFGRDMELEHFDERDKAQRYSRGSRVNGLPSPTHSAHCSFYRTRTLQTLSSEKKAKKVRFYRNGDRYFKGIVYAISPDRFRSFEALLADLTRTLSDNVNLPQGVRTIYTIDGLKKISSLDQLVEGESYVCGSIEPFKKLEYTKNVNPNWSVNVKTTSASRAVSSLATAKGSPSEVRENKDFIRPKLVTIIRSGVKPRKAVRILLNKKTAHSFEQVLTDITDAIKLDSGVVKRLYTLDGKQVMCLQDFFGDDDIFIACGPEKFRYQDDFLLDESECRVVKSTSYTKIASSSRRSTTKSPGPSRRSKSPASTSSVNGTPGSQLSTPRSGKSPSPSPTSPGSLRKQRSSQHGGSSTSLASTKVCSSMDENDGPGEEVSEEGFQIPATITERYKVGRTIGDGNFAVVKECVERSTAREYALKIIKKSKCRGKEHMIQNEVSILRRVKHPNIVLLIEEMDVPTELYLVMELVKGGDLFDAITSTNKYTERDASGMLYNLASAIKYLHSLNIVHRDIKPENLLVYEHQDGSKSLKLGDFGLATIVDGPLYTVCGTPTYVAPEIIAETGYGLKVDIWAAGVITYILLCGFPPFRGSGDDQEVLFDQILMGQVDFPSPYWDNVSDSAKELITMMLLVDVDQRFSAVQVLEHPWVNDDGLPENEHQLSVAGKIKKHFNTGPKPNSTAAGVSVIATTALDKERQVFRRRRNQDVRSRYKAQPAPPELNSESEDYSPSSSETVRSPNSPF
Sequence of Serine/threonine-protein kinase 16 (Homo sapiens) (O75716 whole entry, the tested form may be a part): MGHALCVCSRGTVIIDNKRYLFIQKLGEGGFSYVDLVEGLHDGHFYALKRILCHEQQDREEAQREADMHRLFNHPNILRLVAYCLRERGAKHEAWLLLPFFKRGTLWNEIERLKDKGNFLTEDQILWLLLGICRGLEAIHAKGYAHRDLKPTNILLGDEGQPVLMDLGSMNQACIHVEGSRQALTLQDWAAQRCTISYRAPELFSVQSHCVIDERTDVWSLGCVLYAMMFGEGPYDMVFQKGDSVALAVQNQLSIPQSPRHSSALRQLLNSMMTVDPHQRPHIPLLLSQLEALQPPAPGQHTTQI

`Cc1ccc(NC(=O)c2ccc(CN(CCN(C)C)C(=O)c3cccnc3)cc2)cc1Nc1nccc(-c2cccnc2)n1` gave an IC50 [1] of 2460 nM, an Activity [2] of 100% and an Activity [3] of 78%. For the same molecule, the Activity [4] was 4.9%, the Activity [5] was 100% and the GI50 [6] was 2900 nM. For the same molecule, the Activity [7] was 85%, the Activity [8] was 85% and the Activity [9] was 100%. The Activity [10] was 100%, the Vd [11] was 5.98 L/kg and the inhibition [12] was “Dose-dependent effect”. It also gave an Activity [13] of 100%, an Activity [14] of 100% and an Activity [15] of 100%. The Activity [16] was 88%, the Activity [17] was 96% and the Activity [18] was 100%. The Activity [19] was 100% and the Activity [20] was 87%.
